Assay results: the EternaBench riboswitch data

Test system: MS2 coat protein
Test: apparent Kd, MS2 coat protein; higher = weaker binding; RNA-MaP array; FMN 200 µM where present
Summary of the method: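 Two titrations, one without ligand and one with constant ligand, were run with SNAP-549-labelled MS2 coat protein from 0.7 or 1.5 nM, doubling to 3 µM. The targets were designs transcribed by stalled E. coli RNA polymerase on Illumina sequencing-chip clusters, in 100 mM Tris-HCl pH 7.5, 80 mM KCl, 4 mM MgCl2, BSA, DTT, yeast tRNA and Tween-20. The apparent Kd is the median of filtered per-cluster binding-curve fits, with green signal normalised to red-channel RNA signal and control-cluster median Fmax.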

[1] = designed as: OFF switch for flavin mononucleotide, no ligand
[2] = ligand present: flavin mononucleotide, designed as: OFF switch for flavin mononucleotide
[3] = designed as: ON switch for flavin mononucleotide, no ligand
[4] = ligand present: flavin mononucleotide, designed as: ON switch for flavin mononucleotide

Row | Sequence | apparent Kd [1] | apparent Kd [2] | apparent Kd [3] | apparent Kd [4]
1 | UAAGAUUAUGUAGGAUAUGGUUAUCUAUGUCUAGUUACUAGACAUAGAUAACCAGAAGGACAUGAGGAUCACCCAUGUUGAACG | 7.73 nM | 16.9 nM | – | –
2 | CUGCCUUAUGUAGGAUAUGCAUAGCGUUGCUAUGCAGAAGGACAUGAGGAUCACCCAUGUAUGUAAUCAAUACAUAUCUGGCAG | 19.8 nM | 122 nM | – | –
3 | GAUUGACAAGGAUAUACAUGAGGAUCACCCAUGUGCUUCAGCUAGGAGACUAGCAUUGGUAGAAGGUGUUAAUC | 20.3 nM | 68.4 nM | – | –
4 | CGAUAUUAUGCAGGAUAUCUCCCUUGAAUGUGGAGAGAAGGGCAUAGGGAGACAUAAGCCUUAUUACAUGAGGAUCACCCAUGU | 10.3 nM | 9.31 nM | – | –
5 | GGAUAGGAGAGAGGAUAUACGUGCUAGAGAUACUAGCAAAAUUUCCUCACAUGAGGAUCACCCAUGUAGAAGGCUGUCCUAUCG | 11.1 nM | 210 nM | – | –
6 | AUAUACUUCCAGAAGGCACAUGAGGAUCACCCAUGUACGUCUGACAUCGUGUGAGGAUAUGGAGCACGAACGCUAAAGCGGGCA | 7.92 nM | 21.3 nM | – | –
7 | AGAUAACACCAGAAGGACAUGAGGAUCACCCAUGUAGGAUAUGGGCAUCACUCGAGAAAGAAACGACCGAAAGGACACGCGGUC | – | – | 155 nM | 13 nM
8 | AUAAGUGCAGGAUAUACGGGAAGCUAGCGAAAGCUAGCAAAACAUGAGGAUCACCCAUGUAGAAGGGCACAAUA | 57.4 nM | 121 nM | – | –
9 | CGAAGCCCGUAGAAGGGUGACAUGAGGAUCACCCAUGUGCGAGCGGAGGGAGUCAGCGGCUCGCCACAGGAUAUACGGAGCUCG | – | – | 151 nM | 67.9 nM
10 | CAUUAAUUCAUUAUAGUUAUUAUACAGGAUAUGUUACAUGAGGAUCACCCAUGUAUUCAUGGUAAACAGAAGGGUAAUACUCGU | 49.3 nM | 45.9 nM | – | –
11 | AGUGUCAUCCAGAAGGCCUCAUUACAUGAGGAUCACCCAUGUAAUCGUGGGAGGAUAUGGAUGAUACAGCUACGUUUCGUAGCA | – | – | 7.42 nM | 4.65 nM
12 | CGCAAGUAUACAUGAGGAUCACCCAUGUCAAAUAUGGUAAUCAGAAGGUACAAUUCAAUAUAUAGUAAGGAUAUGAAUUUUGCG | – | – | 59 nM | 23.3 nM
13 | AUAUGAAAGAUAGGAUAUACUGAGGUUGAAUGGGUAGAAGGAUCGAUAGUGGAGAAGACAUGAGGAUCACCCAUGUUGUGGAUU | – | – | 656 nM | 237 nM
14 | GAGAAGUCAGGAUAUCCAUGGCGGCACUUGCGUGGUGGCGUGGAGAAGGGACAUGAGGAUCACCCAUGUAAAGC | 54 nM | 34.9 nM | – | –
15 | AAAUUGCUAGAGGAUAUCGGAUAGGAUCUAUUACGAGAAGGUUAGACAUGAGGAUCACCCAUGUUCUGUUGGGA | 42.6 nM | 123 nM | – | –
16 | GCCGAUUAAGUCAGGAUAUACCUAUGGAUACAUAGGUAGAAGGGACAUGAGGAUCACCCAUGUUCCUCACCGGC | 14.8 nM | 21.8 nM | – | –
17 | AGUUUGUGAGGAUAUCCAAUAUAUGACAUGAGGAUCACCCAUGUUUCCACUCGUACCUCCGGAGAAGGCACUGCGU | 30.7 nM | 26.9 nM | – | –
18 | UGAAUGUAGGAGAAGGAGGACUUCAUGAGGAUCACCCAUGUGUUAGGACUUAGGAUAUUUGACGACAUGAGGAUCACCCAUGUG | – | – | 62.5 nM | 55.7 nM
19 | UAUAUGUCAGGAUAUCGCAACUGCGCGCGCAAGAAUCAUAACGAGAAGGGACAUGAGGAUCACCCAUGUACACU | 18.6 nM | 25.7 nM | – | –
20 | GGCGAAGUAGGAUAUACAUGAGGAUCACCCAUGUAACCUGAUGGCGUAGGUCUUCUAUGUAGAAGGGCUACGCC | 15.9 nM | 16.9 nM | – | –
21 | GCGUAUUAGGUGUAGCUAGACAUUCAAGAAGGGUGAAGAACAUGAGGAUCACCCAUGUAGUUUUUACAGGAUAUUGAUAUACGC | – | – | 356 nM | 20.4 nM
22 | CUCAUGUCAGGAUAUAGCCACAUGAGGAUCACCCAUGUGGACUAGAAGGGACAUGAGGAUCACCCAUGUAUGAA | 11.4 nM | 10.2 nM | – | –
23 | AUUGUAGUUGUGAGGAUAUCGUAGAUUUAUUGAAACGAGAAGGCACAUGAGGAUCACCCAUGUAAGUUGUAGGU | 71.2 nM | 267 nM | – | –
24 | AGUGUCAUCGAGAAGGCCUCGACAUGAGGAUCACCCAUGUUGUAACAUGGGAGGAUAUCGAUGAUACAGCUACGUUUCGUAGCA | – | – | 767 nM | 394 nM

Row | Sequence | apparent Kd [1] | apparent Kd [2] | apparent Kd [3] | apparent Kd [4]
25 | AGCUACACCCAGAAGGACAUGAGGAUCACCCAUGUAGGAUAUGGGACACACAGUGCCAUGUAGAGAAAUUACGCUAGUGUAGCG | – | – | 14.3 nM | 8.42 nM
26 | GGGACUUACGAGAAGGGCUACAUGAGGAUCACCCAUGUAAAUCUUCGGGUAGCAGGAUAUCGGCGGCUACAGGAGGGCCAAGUC | 14.3 nM | 90.7 nM | – | –
27 | GAAGAACAUGAGGAUCACCCAUGUGAUUCGCAUGUAGGAUAUGGGCACGCGCCCGCGUGUCUAGAAGGACAGGCUA | – | – | 69.3 nM | 109 nM
28 | AGAAUAAACCAGAAGGCCGAGAUACAUGAGGAUCACCCAUGUAUACUUUGGAGGAUAUGGAUGAUUCAAGUGCGUUUCGUAGCA | – | – | 3.98 nM | 3.36 nM
29 | AGCAACAUGAGGAUCACCCAUGUUGGUUCGAAAACGGACUCACAGGAUAUACGGCAUAAUCGCUCGUAGAAGGGUGCGUCCUCA | – | – | 14 nM | 12.8 nM
30 | GUCAAAACCAUACUGGUCGACGGUCAGGAUAUACAUGAGGAUCACCCAUGUGCUAUUGAUACUAUGUAGAAGGGACCCACCGCA | 16.2 nM | 30 nM | – | –
31 | CUGGUGUGAGGAUAUCAGGACACGUAAGCGGGCGUGUCAAAUGAGAAGGCACAUGAGGAUCACCCAUGUGGGAC | 34 nM | 214 nM | – | –
32 | GAGUGACAUGAGGAUCACCCAUGUGAGGAUAUCGGACGGACCAAAUUAACAACAACCGCGAGAAGGCACAUCGG | 146 nM | 135 nM | – | –
33 | UCCUGGCGAGGAUAUACAAUGUUUUUCGCGUGUUGUUGCGAACAUGAGGAUCACCCAUGUAGAAGGUGCUACUG | 278 nM | 225 nM | – | –
34 | UGUUGUAUUACAGGAUAUCUAUGAUUUUUAUUAAGAGAAGGGUAUUCACAUGAGGAUCACCCAUGUAUAUACGAGGAAGUUGUG | – | – | 35.2 nM | 36 nM
35 | GAACGUGAGACGACCGUGGGUACAUGAGGAUCACCCAUGUGCAGAAGGCGAAUAUGACGAUGUGUCGAGGAUAUGCACAGCUCA | 22.4 nM | 97.6 nM | – | –
36 | UUGGUAUUUGUAGGAUAUCUGUCGCCACCGUGUGGAGAAGGACGAACAUGAGGAUCACCCAUGUAUCAUGGUGUGGGCUUUGUU | 757 nM | 710 nM | – | –
37 | GGCCGUAAUAAGGAUAUCACUAGCUUCGGCUAGUGAGAAGGUAUUACAUGAGGAUCACCCAUGUGGUCAGGCCA | 279 nM | 730 nM | – | –
38 | AAAAAACAUGAGGAUCACCCAUGUAAGGAUAUCUAAAAUAAAAGAAAAAUAAAGAAAAGGAGAAGGUACAAGGA | 24.5 nM | 35.1 nM | – | –
39 | CAGCGGUCAGGAUAUGCAUGGCGGGACUUGCGUCGUGGCGUGGAGAAGGGACAUGAGGAUCACCCAUGUGGGAA | 134 nM | 81.9 nM | – | –
40 | GCAUUUCAGUAAGGAUAUAUAAACAUGACGAUACAUGAGGAUCACCCAUGUGUAGAAGGUACUAAUACAUAUAAUGCAAUGGUC | 26.6 nM | 21.1 nM | – | –
41 | CCAUUCAGAGGAUAUGCGCAUAGAUAAGACUUUUUUUUUUAACAUGAGGAUCACCCAUGUAGAAGGCUGUAACC | 23.2 nM | 23.1 nM | – | –
42 | AUUAUACAUGAGGAUCACCCAUGUAAUUAAUUAAUUAAGAUCUAGGAUAUCAGCUCGAAUAGAGCUGAGAAGGAGAUCACAUGU | – | – | 31.7 nM | 18 nM
43 | UGGAAGAGAAGAGGAUAUCCGUAGAUAACACAUGAGGAUCACCCAUGUAAGAGGGAUAGGUGAUAGGAGAAGGCUUAGAGAGGU | 15.2 nM | 14.9 nM | – | –
44 | GUGGAGUACGUAGGAUAUGUAGGAUAUUCCUACAUGAGGAUCACCCAUGUUGACAUGGAGGAAGGACAGAAGGACGUGCUCCAG | – | – | 265 nM | 256 nM
45 | GGGUACAUCGUAGGAUAUCAUGUAAAUACAUGAGGAUCACCCAUGUCGAUGGAGACAUCGGAGAUUGAGAAGGCCGAUGUACCG | – | – | 206 nM | 17.9 nM
46 | GUUUCACAUGAGGAUCACCCAUGUGAGGAUAUGGAUUUGUUAACCGUAGUUAAUAGAUCCAGAAGGCGCGUGAU | 62.4 nM | 68.2 nM | – | –
47 | AACAUGUGAGGAUAUGAGAACAGCCGGGAGGGCUGUGUAAAUUAGAAGGCACAUGAGGAUCACCCAUGUGACCU | 18.2 nM | 27.8 nM | – | –
48 | CUUUUGUGAGGAUAUCAGUAGUAAAAUAAUAAAUAUACUACUGAGAAGGCACAUGAGGAUCACCCAUGUUCCUC | 37.8 nM | 233 nM | – | –
